High-throughput results deposited in PubChem BioAssay by The Scripps Research Institute Molecular Screening Center.
ASAP1 inh – inhibitors of human ASAP1 ArfGAP activity, primary screen, biochemical, fluorescence polarization | ASAP1-stimulated ARF1 GTP hydrolysis, GDP FP detection | hit rate 0.19% among 360,000 | inhibition, % at 16.5 µM; in the data active = inhibition above about 25%
UHRF1 MBD2 ctr – UHRF1 methylated DNA binding inhibitors, primary screen, counter-screen for MBD2 inhibitor project, biochemical, TR-FRET, human UHRF1, single concentration; E3 ubiquitin-protein ligase UHRF1 (Homo sapiens), Q96T88; UHRF1 binding to methylated oligo; inhibition, % at 4.4 µM; hit rate 0.75% among 370,000; in the data active = inhibition above about 21%;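 also: UHRF1 SRA domain binding a hemimethylated CpG hairpin DNA probe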
MBD2 DNA inh – inhibitors of MBD2 binding to methylated DNA, primary screen, biochemical, TR-FRET, DNA-binding domain, human. Methyl-CpG-binding domain protein 2 (Homo sapiens), Q9UBB5. MBD2 binding to methylated oligonucleotide. inhibition, % at 4.4 µM. hit rate 0.31% among 370,000; in the data active = inhibition above about 13%
Target sequence (Q9UBB5 whole entry, looked up, the tested form may be a part): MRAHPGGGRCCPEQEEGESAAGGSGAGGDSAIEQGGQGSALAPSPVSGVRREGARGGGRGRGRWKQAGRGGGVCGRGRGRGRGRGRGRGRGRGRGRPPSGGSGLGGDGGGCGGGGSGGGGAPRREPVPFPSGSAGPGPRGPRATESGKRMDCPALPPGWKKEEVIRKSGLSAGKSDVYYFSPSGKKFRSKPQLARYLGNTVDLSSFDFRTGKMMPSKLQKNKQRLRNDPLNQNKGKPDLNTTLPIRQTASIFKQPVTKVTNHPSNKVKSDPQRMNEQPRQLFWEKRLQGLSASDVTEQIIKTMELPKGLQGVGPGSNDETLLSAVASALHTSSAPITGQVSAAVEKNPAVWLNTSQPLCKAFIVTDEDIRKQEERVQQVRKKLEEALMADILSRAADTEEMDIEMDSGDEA
TDP2 absorb – human TDP2 enzyme inhibitors, primary screen, biochemical, epi absorbance, recombinant enzyme; hit rate 0.34% among 370,000; Tyrosyl-DNA phosphodiesterase 2 (Homo sapiens), O95551; inhibition, % at 12.8 µM; T5PNP hydrolysis, p-nitrophenol absorbance 415 nm;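 active = inhibition above the mean of all tested compounds plus 3 SD, set per campaign, cut at about 25% in these data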
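Incubation: 2 h at 37 °C; Test system: recombinant human TDP2; Quantity: enzyme 120 nM; Read-out basis: percent inhibition; Medium: 50 mM Tris-HCl pH 7.5 with Mg2+, KCl, DTT, BSA; Repeats: single replicate; Compound: 12.8 µM single point, 1% DMSO; Signal: epi absorbance; Reagent: 5 mM T5PNP chromogenic substrate; Benchmarks: no-enzyme high, DMSO-plus-enzyme low.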
ARFGAP1 inhibitor – inhibitors of rat ARFGAP1 GAP activity, primary screen, biochemical, fluorescence polarization, GDP tracer | AID 651572, 2012 | hit rate 0.26% among 360,000 | Arfgap1-stimulated ARF1 GTP hydrolysis, GDP FP detection | inhibition, % at 16.5 µM | ADP-ribosylation factor GTPase-activating protein 1 (Rattus norvegicus), Q62848;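 active = inhibition above a per-plate limit, mean inhibition of low control wells plus 3 SD, cut at about 25% in these data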
Target sequence (Q62848 1-136 limits assumed): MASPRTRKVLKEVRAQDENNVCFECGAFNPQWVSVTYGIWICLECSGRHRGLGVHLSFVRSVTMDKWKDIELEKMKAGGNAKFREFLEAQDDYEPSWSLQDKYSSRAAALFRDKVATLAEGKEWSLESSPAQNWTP
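System: truncated rat Arfgap1 GAP domain / Medium: HEPES-based buffer, pH 7.5 / Also added: N-terminally truncated human ARF1-GTP substrate / Incubation: enzyme reaction 120 min at 25 °C after 20 min preincubation / Measured by: FP of antibody-bound GDP Alexa 633 tracer, ex 620/em 688 nm / Replicates: singlicate, each compound tested once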
LEDGF integ inh – blockers of LEDGF/p75-dependent integrase strand transfer – biochemical, TR-FRET, high throughput, primary screen | HIV-1 integrase (with human LEDGF/p75) | TR-FRET IN-LEDGF/p75 DNA integration, Eu/Cy5 | inhibition, % at 3.7 µM | hit rate 0.64% among 370,000;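 active = inhibition above the screen-wide mean plus 3 SD, cut at about 13% in these data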;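 also: signal is the Cy5 over europium emission ratio at 671 and 618 nm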
Hits are given with their value; . = inactive; / = no result shown. The list is not random: actives were taken first. Their share in the collection is about 2%.

SMILES	ASAP1 inh	UHRF1 MBD2 ctr	MBD2 DNA inh	TDP2 absorb	ARFGAP1 inhibitor	LEDGF integ inh
CC(C)(C)OC(=O)CN1c2cccc3cccc(c23)S1(=O)=O	.	.	.	.	.	.
O=C(Cn1nc(C(F)(F)F)cc1C1CC1)NCc1ccccc1F	.	21	.	.	.	.
O=C(CC1CCCC1)NNC(=O)c1ccccc1O	.	36	.	.	.	.
CC(C)CNC(=O)OCc1cn(Cc2ccccc2)nn1	/	.	.	.	/	.
CCOc1ccccc1OCC(=O)Nc1ccc(S(=O)(=O)N(C)C)cc1	.	47	.	.	.	.
O=C(CSc1ccc(C(F)(F)F)cc1[N+](=O)[O-])Nc1ccccc1	31	.	.	.	.	.
COc1cccc(Nc2c(Nc3cccc(OC)c3)c(=O)c2=O)c1	.	.	.	.	.	.
Cc1ccc2cccc(OC(=O)/C=C\c3ccccc3)c2n1	.	27	.	.	.	.
CC(C)N1CCc2c(-c3nc4ccccc4s3)csc2C1	/	.	.	.	/	.
O=C(Nc1ccc(-c2nc3ncccc3o2)cc1)c1ccc([N+](=O)[O-])o1	.	40	.	.	.	.
Cn1c(=O)[nH]c(=O)c2[nH]c(NCCCN3CCOCC3)nc21	.	23	.	.	.	.
Cc1nc2ccccn2c1P(=O)(c1ccccc1)c1ccccc1	/	.	.	.	/	.
CS(=O)(=O)N(CC(=O)N1CCCCCC1)c1ccc(Cl)cc1	.	29	.	.	.	.
C#CCNC(=O)c1cnn(-c2ccccc2)c1N	/	.	.	.	/	.
COC(=O)C[C@H]1CC[C@H]2[C@H](COc3ccc(NC(=O)Cc4cccs4)cc3C(=O)N2C)O1	/	.	.	.	/	.
CCCCCCN=C1CC(C)(C)CC(=O)/C1=C(/O)CCC	.	23	.	.	.	.
O=C(/C=C\c1ccco1)Oc1cccc2cccnc12	.	.	.	.	.	.
Oc1ccc(-c2csc(Nc3ncccn3)n2)c(O)c1	.	.	.	.	.	.
O=C(CCNC(=O)c1ccccc1Cl)NNC(=O)c1ccccc1O	.	34	.	.	.	.
Cc1ccc2cc(N)ccc2n1	.	.	.	.	.	.
CC(Nc1nc(-c2ccncc2)nc2ccccc12)c1ccccc1 (centres undefined)	.	.	.	.	.	.
O=C(Cc1cccs1)N/N=C/C=C\c1ccco1	.	.	.	.	.	.
COc1ccc(OC)c(S(=O)(=O)N(CC(=O)NC2CCC(C)CC2)c2cc(C)cc(C)c2)c1 (centres undefined)	/	.	.	.	/	.
CC(OC(=O)c1cc(O)c2ccccc2c1O)C(=O)Nc1ccc(C(N)=O)cc1 (centres undefined)	.	.	.	47	.	14
CC(NCC(O)c1ccc([N+](=O)[O-])cc1)C12CC3CC(CC(C3)C1)C2 (centres undefined)	.	22	.	.	.	.
SMILES	ASAP1 inh	UHRF1 MBD2 ctr	MBD2 DNA inh	TDP2 absorb	ARFGAP1 inhibitor	LEDGF integ inh
CCN(CC)CCNC(=O)c1cn(-c2ccccc2)nc1-c1cccs1	.	.	.	.	.	.
Clc1ccc2nc(-c3cccc(Br)c3)c(Cc3ccccc3)n2c1	.	21	.	.	.	.
CCOc1ccccc1N1C(=O)CC(Nc2ccc(N3CCOCC3)cc2)C1=O (centres undefined)	.	.	.	.	.	.
CCCN=C1CC(C)(C)CC(=O)/C1=C(/O)CCC	.	.	.	.	.	.
CCOC(=O)C(C)Oc1cc(Cl)c(C=O)cc1OC (centres undefined)	.	62	.	.	.	.
O=CNCC(=O)NC1CCCCCC1	.	24	.	.	.	.
C[C@H]1CN([C@@H](C)CO)S(=O)(=O)c2ccc(Br)cc2O[C@@H]1CN(C)C(=O)Nc1ccc2c(c1)OCO2	.	.	.	.	.	.
Cc1ccc(-c2nnc(SCC(=O)Nc3ccc4c(c3)OCCO4)n2-c2ccc(C)cc2)cc1	/	.	.	.	/	.
CN1CCCC1CCNc1ccc2sc3ccccc3c(=O)c2c1 (centres undefined)	.	.	.	.	.	.
C=CCN(Cc1ccc(OC)cc1OC)C(C#CCCCC)c1ccccc1 (centres undefined)	/	.	.	.	/	.
Cc1cc(C)cc(NC(=S)Nc2cccc3ccccc23)c1	.	66	.	.	.	.
O=C(O)Cn1c(=O)n(Cc2ccccc2)c2ccccc21	.	28	.	.	.	.
O=Cc1ccc(O)c(O)c1	.	.	.	.	.	.
COc1cc(CCC(=O)Nc2ccc(C)c(S(=O)(=O)N(C)C)c2)cc(OC)c1OC	.	21	.	.	.	.
COC(=O)[C@H](C(C)C)N(CCCc1cn(CC2CCCCC2)nn1)S(=O)(=O)c1ccc(F)cc1Br	/	.	.	.	/	.
COc1ccccc1Nc1ccc2c(O)cc(S(=O)(=O)O)cc2c1	.	47	24	.	.	36
CCCn1c(SCC(=O)c2cc(C)n(C3CC3)c2C)n[nH]c1=O	.	26	.	.	.	.
COCCCNC(=O)C[C@H]1C[C@@]2(C(=O)OC)C(=C[C@H](C3CCCC3)O[C@@H]2C)N(Cc2cccc3ccccc23)C1=O	/	.	.	.	/	.
C[C@H]1[C@@H](OC(=O)NCc2cccc(Cl)c2)CC[C@@]23CCCN2C(=O)CCC[C@@H]13	/	.	.	.	/	.
CC(=O)N1CCCN(S(=O)(=O)c2ccc3c(c2)n(C)c(=O)c(=O)n3C)CC1	/	.	.	.	/	.
CN(CC(=O)NCc1ccc(F)cc1)Cc1cccc(Cl)c1	.	.	.	.	.	.
Cc1ccccc1C(=O)n1ccc2ccc(-c3ccc4ccn(Cc5ccccc5)c4c3)cc21	/	.	.	.	/	.
COc1ccc(Nc2nc(=O)c3cc([N+](=O)[O-])ccc3s2)cc1	.	25	.	.	.	.
O=C(COC(=O)c1ccc[nH]c1=O)NC1CCCCCC1	.	56	.	.	.	.
